Assays:
B2 bradykinin receptor [1] = target: T1, B2 bradykinin receptor (Cavia porcellus, UniProt O70526); experiment: Inhibition of the specific binding of [3H]BK to Bradykinin receptor B2 in guinea pig ileum membrane preparations; assay type: cell membranes
T1 sequence (O70526 whole entry): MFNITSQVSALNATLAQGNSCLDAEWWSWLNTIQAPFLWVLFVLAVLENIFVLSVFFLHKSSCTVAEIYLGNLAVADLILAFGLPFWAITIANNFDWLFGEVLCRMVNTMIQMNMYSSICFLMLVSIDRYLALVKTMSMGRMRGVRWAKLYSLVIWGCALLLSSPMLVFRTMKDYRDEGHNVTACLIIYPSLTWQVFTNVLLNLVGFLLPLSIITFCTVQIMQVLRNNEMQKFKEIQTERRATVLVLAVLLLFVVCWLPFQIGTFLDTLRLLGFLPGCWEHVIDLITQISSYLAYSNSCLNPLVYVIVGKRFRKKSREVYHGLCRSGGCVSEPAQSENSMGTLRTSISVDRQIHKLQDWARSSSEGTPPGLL
Procedure, shortened: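 Male Hartley guinea pig ileum membranes (100000g pellet) at 0.2 mg protein/mL in pH 6.8 TES buffer with phenanthroline, bacitracin, DTT, captopril, BSA. Incubated with 0.06 nM [3H]BK plus varying compound concentrations, 60 min, room temperature. Filtration harvest, scintillation counting. Nonspecific binding defined with 1 µM unlabeled BK. IC50 as mean of at least three determinations.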

Cavia porcellus = experiment: Antagonistic activity in inhibiting BK-induced bronchoconstriction in guinea pigs by oral administration at 1 mg/kg dose.; assay type: functional
Procedure, shortened: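 Male Hartley guinea pigs (470-750 g), fasted overnight, anesthetized with pentobarbital 30 mg/kg ip, ventilated 10 mL/kg at 60 breaths/min; alcuronium 0.5 mg/kg iv, propranolol 10 mg/kg sc. BK 5 µg/kg iv; peak rise in insufflation pressure (modified Konzett–Rössler). Compound in 0.5% methylcellulose given via esophageal cannula; BK repeated 30 min later. % inhibition vs vehicle group; n = 3-4/dose.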

B2 bradykinin receptor [2] = target: T2, B2 bradykinin receptor (Homo sapiens, UniProt P30411); experiment: Inhibition of the specific binding of [3H]BK to human recombinant Bradykinin receptor B2 expressed in CHO cells.; assay type: cell-based
T2 sequence (P30411 whole entry): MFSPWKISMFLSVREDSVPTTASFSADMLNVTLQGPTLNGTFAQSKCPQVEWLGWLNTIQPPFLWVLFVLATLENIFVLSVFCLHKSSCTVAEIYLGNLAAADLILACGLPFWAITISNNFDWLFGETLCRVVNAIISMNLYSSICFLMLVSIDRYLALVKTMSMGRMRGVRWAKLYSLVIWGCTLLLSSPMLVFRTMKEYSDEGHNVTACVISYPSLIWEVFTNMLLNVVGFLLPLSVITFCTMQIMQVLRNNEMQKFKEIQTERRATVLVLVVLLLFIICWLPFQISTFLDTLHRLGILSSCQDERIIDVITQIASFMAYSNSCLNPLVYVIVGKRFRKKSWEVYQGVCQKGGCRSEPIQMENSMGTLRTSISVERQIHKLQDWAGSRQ
Procedure, shortened: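 Intact CHO (dhfr-) cells stably expressing human B2, seeded at 3.0 × 10^4 cells/well and cultured 1 day. Incubated with 1.0 nM [3H]BK and compound, 2 h at 4 °C, in HEPES/N-methyl-D-glucamine buffer pH 7.2 with bacitracin, enalaprilat, BSA. Cells solubilized in SDS/NaOH for scintillation counting. Nonspecific binding defined with 1 µM BK. Run three times.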

SMILES | IC50 (B2 bradykinin receptor [1]) [nM] | inhibition in vivo at 1 mg/kg (Cavia porcellus) [%] | IC50 (B2 bradykinin receptor [2]) [nM]
CC(=O)Nc1ccc(/C=C/C(=O)NCc2cccn2-c2ccc(Cl)c(COc3cccc4ccc(C)nc34)c2Cl)cn1 | 0.56 | 82.1 | 0.37
CC(=O)Nc1ccc(/C=C/C(=O)NCC(=O)Nc2ccc(Cl)c(COc3cccc4ccc(C)nc34)c2Cl)cn1 | 280 | – | 4200
CNC(=O)c1ccc(/C=C/C(=O)NCc2cccn2-c2ccc(Cl)c(COc3cccc4ccc(C)nc34)c2Cl)cc1 | 0.64 | 67.9 | 0.26
CNC(=O)c1ccc(/C=C/C(=O)NC/C=C\c2ccc(Cl)c(COc3cccc4ccc(C)nc34)c2Cl)cc1 | 17 | – | 14
CNC(=O)c1ccc(/C=C/C(=O)Nc2cccc(-c3ccc(C)c(COc4cccc5ccc(C)nc45)c3C)c2)cc1 | 94 | – | > 10000
CNC(=O)c1ccc(/C=C/C(=O)NCC(=O)N(C)c2cccc(COc3cccc4ccc(C)nc34)c2C)cc1 | 17 | – | 150
Cc1ccc2cccc(OCc3c(Cl)ccc(-n4cccc4CNC(=O)/C=C/c4ccc(N5CCCC5=O)cc4)c3Cl)c2n1 | 0.58 | 36 | 0.41
CNC(=O)c1ccc(/C=C/C(=O)NCC(=O)N(C)c2ccc(OC)c(COc3cccc4ccc(C)nc34)c2OC)cc1 | 17 | – | 210
Cc1ccc2cccc(OCc3c(Cl)ccc(N(C)C(=O)CNC(=O)/C=C/c4ccc(N5CCCC5=O)cc4)c3Cl)c2n1 | 0.55 | 85.3 | 3.2
CNC(=O)c1ccc(/C=C/C(=O)NCc2ccccc2-c2ccc(C)c(COc3cccc4ccc(C)nc34)c2C)cc1 | – | – | 2.6
CNC(=O)c1ccc(/C=C/C(=O)NCC(=O)N(C)c2ccc(Cl)c(COc3cccc4ccc(C)nc34)c2)cc1 | 5.1 | – | 110
CNC(=O)c1ccc(/C=C/C(=O)NCc2sccc2-c2ccc(C)c(COc3cccc4ccc(C)nc34)c2C)cc1 | 2.8 | – | 5.8
Cc1ccc2cccc(OCc3c(Cl)ccc(N(C)C(=O)CNC(=O)/C=C/c4ccc(/C=C/c5ccncc5)nc4)c3Cl)c2n1 | 0.76 | 87.3 | 0.51
CNC(=O)c1ccc(/C=C/C(=O)NCC=Cc2ccc(Cl)c(COc3cccc4ccc(C)nc34)c2Cl)cc1 | 220 | – | 710
